Experimental data published in PubChem BioAssay AID624106 (Broad Institute, 2012).
Activity calls are given as the source filed them.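 How the source made its calls: active means fitted curve reaches a 35% absorbance drop at both wavelengths in duplicate, with AC35 under 50 µM; inactive means the rest, including signal rising instead of falling.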

tested on: P. aeruginosa PAK + EDDHA, OD405 pyoverdine, 28 h; test: P. aeruginosa growth delay with EDDHA chelator – PAK wild type, OD405, dry powder, set 2, dose response (AID 624106); settings: not given
Summary of the method: (§1)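 Assay system: wild-type Pseudomonas aeruginosa PAK bacteria; buffer or medium: succinate M9 medium, pH 7.0, with 2 µM EDDHA iron chelator; doses: compounds 15 nM–100 µM final; times: compound exposure 28 h at 30 °C, humidified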

| SMILES | AC35 |
| --- | --- |
| N#CC(c1ccc(Cl)cc1)N1CCCC1 (centres undefined) | > 100 µM (inactive) |
| N#CC(c1ccc(Cl)cc1)c1cccc(C(F)(F)F)n1 (centres undefined) | 19.3 µM |
| N#CC(c1ccc(F)cc1)c1cccc(C(F)(F)F)n1 (centres undefined) | 45.4 µM |
| N#CC(c1ccc(Cl)cc1)c1cccc(Cl)n1 (centres undefined) | 67 µM |
| N#CC(c1cccc(C(F)(F)F)n1)c1ccc(Cl)cc1F (centres undefined) | 18.8 µM |
| N#CC(c1ccc(Cl)cc1)c1ccccn1 (centres undefined) | > 100 µM (inactive) |
| COCCC(C#N)c1ccc(F)cc1 (centres undefined) | > 100 µM (inactive) |
| N#Cc1cccc(C(C#N)c2ccc(F)cc2)n1 (centres undefined) | > 100 µM (inactive) |
| N#CC(c1cccc(Cl)n1)c1ccc(Cl)cc1F (centres undefined) | 25.9 µM |

tested on: not listed separately; test: as above; settings: P. aeruginosa PAK + EDDHA, OD405 pyoverdine, 28 h; at 100 µM (top of the series)
Summary of the method: as §1

| SMILES | activity change, negative = inhibition |
| --- | --- |
| COCCNC(C#N)c1ccc(Cl)cc1 (centres undefined) | -12.1% (inactive) |
| CCCCC(C#N)c1ccc(F)cn1 (centres undefined) | -12.4% (inactive) |
| CN(C)CCCC(C#N)c1ccc(F)cc1 (centres undefined) | -12.9% (inactive) |
| COCCC(C#N)c1ccc(Cl)cc1 (centres undefined) | -2.12% (inactive) |
| COCCOCCC(C#N)c1ccc(Cl)cc1 (centres undefined) | -2.61% (inactive) |
| CCCCC(C#N)c1ccc(Cl)cn1 (centres undefined) | -7.7% (inactive) |
| COCCOCCC(C#N)c1ccc(F)cc1 (centres undefined) | -8.85% (inactive) |
| N#CC(c1ccc(C(F)(F)F)c(Cl)n1)c1ccccc1OC(F)(F)F (centres undefined) | -16% (inactive) |
| CN(C)CCCC(C#N)c1ccc(Cl)cc1 (centres undefined) | -3.43% (inactive) |
| CCCCC(c1ccc(Cl)cc1)c1nn[nH]n1 (centres undefined) | -8.03% (inactive) |
| CCCCC(C#N)c1ccc(F)cc1 (centres undefined) | -5.09% (inactive) |
| CCCCC(C#N)c1ccc(Cl)cc1 (centres undefined) | -7.02% (inactive) |
| Clc1ccc(C(c2cccc(Cl)n2)c2nn[nH]n2)cc1 (centres undefined) | 11.9% (inactive) |
| N#CC1c2ccc(Cl)cc2CCc2cccnc21 (centres undefined) | -13.8% (inactive) |
| CCCCC(C#N)c1ccccn1 (centres undefined) | -4.26% (inactive) |
